High-throughput results as filed in PubChem.
IMP-1 inhibitor – inhibitors of Pseudomonas aeruginosa IMP-1 metallo-beta-lactamase | purified IMP-1, nitrocefin hydrolysis, epi-absorbance fluorescence | inhibition, % at 5.6 µM | hit rate 0.45% among 290,000;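 active = inhibition above the mean plus 3 SD of all compounds in the same screening run, cut at about 4.5% in these data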
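System: Purified recombinant IMP-1 metallo-beta-lactamase enzyme | Measured by: Fluorescence quenching readout, ex 480/em 530 nm | Replication: Singlicate | Incubation: 15 min preincubation plus 25 min reaction at 25 °C | Evaluation: Percent inhibition from optical density relative to buffer-blank wells | Benchmarks: DMSO with and without IMP-1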
CHT PAM – allosterically activates the human high affinity choline transporter; Q9GZV3; CHT-expressing cells, membrane potential dye, choline EC20; active compounds read high; LV-AA mutant CHT in HEK293 cells; B-score at 10 µM; hit rate 0.49% among 310,000;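 active = initial fluorescence not abnormally high and integrated response B-score, plate-corrected, over 3 SD above library mean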
ANO1 block – blocks the mouse calcium-activated chloride channel TMEM16A | Q8BHY3 | AID 588511 | hit rate 1.2% among 310,000 | normalized B-score (activity score, 25-100; higher = stronger inhibition) at 10 µM | HEK293 TMEM16A/YFP iodide influx fluorescence, ionomycin;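 active = ratio plate-corrected score three or more library SD toward inhibition, starting fluorescence score within five deviations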;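 also: score derived from kinetic fluorescence span divided by baseline fluorescence per well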
ANO1 activ – activates or potentiates the mouse TMEM16A chloride channel. Q8BHY3. AID 623877. B-score at 10 µM. hit rate 0.3% among 340,000. HEK293 TMEM16A/YFP-H148Q/I152L, iodide quench fluorescence; active compounds read low;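 active = fluorescence-ratio B-score plate-corrected deviation score at least 3 library SD below zero, with starting fluorescence score within 5 deviations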;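 also: channel opened by trigger with iodide after compound preincubation; score built on the fluorescence ratio of max minus min over baseline; more negative score means more quench and so TMEM16A activation or potentiation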
CHT inh – inhibitors of human choline transporter CHT; Q9GZV3; CHT-expressing cells, membrane potential dye, choline response; active compounds read low; B-score at 10 µM; hit rate 0.86% among 310,000; AID 488975;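 active = B-score over 3 SD under the library average, and starting fluorescence ratio not unusually high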;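 also: choline stimulus applied at its EC90 after an EC20 pre-addition; B-score computed on integrated fluorescence ratio after choline addition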
VIM-2 inh – blocks Pseudomonas aeruginosa VIM-2 metallo-beta-lactamase. inhibition, % at 5.6 µM. hit rate 0.89% among 290,000. purified VIM-2, nitrocefin hydrolysis, epi-absorbance fluorescence. AID 1527;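 active = inhibition above the mean of all tested compounds plus 3 SD, cutoff set per screening run, cut at about 7.5% in these data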;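 also: red hydrolysis product quenches plate fluorescence so inhibitors raise well fluorescence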
TMEM16A reconf – TMEM16A (mouse) chloride channel inhibition, re-confirmation; shares compounds with ANO1 block; HEK293 TMEM16A/YFP-H148Q, iodide quench fluorescence; ionomycin added to raise cell calcium; inhibition, % at 10 µM; hit rate 39% among 2,300; AID 652189;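 active = mean duplicate percent inhibition, scaled so buffer wells are 0 and the reference blocker 100, over three buffer SD above buffer mean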
TMEM16A Ca cntr – counter-screen for TMEM16A inhibitors: effect on calcium mobilization. shares compounds with ANO1 block. TMEM16A/YFP HEK293, Fluo4 calcium mobilization. calcium response (% of ionomycin), % at 10 µM. hit rate 2% among 2,300;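 active = duplicate-averaged calcium signal over 20% of the ionomycin maximum, relative to buffer baseline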;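 also: each well's signal is peak minus trough fluorescence divided by its pre-addition baseline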
Parental YFP cnt – counter-screen for TMEM16A inhibitors: effect in parental YFP-HEK293 cells; iodide YFP quench, ionomycin; YFP ratio F(max-min)/F0 at 10 µM; shares compounds with ANO1 block; 2,300 tested, under 10 active;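 active = yellow fluorescent protein signal ratio exceeding the buffer control mean by over 5 SD of those controls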;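 also: ratio is mean of duplicate wells from kinetic YFP trace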
ClC-1 rat inh – selectivity of TMEM16A inhibitors: inhibition of rat ClC-1 chloride channel; shares compounds with ANO1 block; CHO ClC-1-YFP, iodide influx fluorescence quench; iodide control reads 0, buffer control 100; ratio percent, % at 10 µM; 2,300 tested, under 10 active; AID 652236;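 active = duplicate-mean ratio percent above the mean of iodide-only control wells, which defines zero, plus 5 of their SD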;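 also: higher percent means stronger block of ClC-1 iodide influx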
Large screens that a line does not name were inactive (follow-up assays come after a bar, where shown). Only some compounds are listed: those with a hit (about 3.4% of all), similar ones and a draw of the others.

O=C(Oc1c(Cl)cc(Cl)c2ccccc12)N1CCCCC1	ANO1 block 100 | TMEM16A reconf inactive | TMEM16A Ca cntr inactive | Parental YFP cnt inactive | ClC-1 rat inh inactive
CC(C)=CCc1c(O)cc2c(c1O)C(=O)CC(c1ccc(O)cc1)O2 (stereo not given)	ANO1 block 100 (no result: IMP-1 inhibitor, VIM-2 inh) | TMEM16A reconf inactive | TMEM16A Ca cntr inactive | Parental YFP cnt inactive | ClC-1 rat inh inactive
Cc1cc(OC(=O)c2ccco2)c2c3c(c(=O)oc2c1)CCCC3	ANO1 block 100 | TMEM16A reconf inactive | TMEM16A Ca cntr inactive | Parental YFP cnt inactive | ClC-1 rat inh inactive
O=[N+]([O-])c1cccc2c([N+](=O)[O-])cccc12	none (no result: IMP-1 inhibitor, CHT PAM, ANO1 block, CHT inh, VIM-2 inh)
O=C(Cc1ccccc1)N1CCN(Cc2ccccc2Cl)CC1	ANO1 block 25 | TMEM16A reconf inactive | TMEM16A Ca cntr inactive | Parental YFP cnt inactive | ClC-1 rat inh inactive
CCCCCCC(C)(C)c1ccc([C@@H]2C[C@H](O)CC[C@H]2CCCO)c(O)c1	ANO1 block 100 (no result: IMP-1 inhibitor, VIM-2 inh) | TMEM16A reconf inactive | TMEM16A Ca cntr inactive | Parental YFP cnt inactive | ClC-1 rat inh inactive
C[C@H]1[C@@H](OS(=O)(=O)O)C[C@@H]2C[C@H]([C@@H](O)c3cc(=O)[nH]c(=O)[nH]3)NC3=NC[C@H]1N32	none (no result: IMP-1 inhibitor, CHT PAM, ANO1 block, CHT inh, VIM-2 inh)
